# STAT1 blocker: STAT1 signaling inhibition. NIH 3T3 STAT1-luciferase reporter, IFN-gamma, luminescence. inhibition, % at 5.5 µM. 200,000 compounds, 0.35% hits. AID 920;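 active means inhibition above a set limit, the mean inhibition across all tested compounds plus 3 SD, cut at about 34% in these data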;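 further: 0% = IFN-gamma with DMSO and 100% = IFN-gamma with 300 µM nifuroxazide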
# MT stabilize HCS: stabilizes microtubules in HeLa cells | HeLa tubulin immunostaining HCS, 24 h; share of cells brighter than vehicle mean+2SD | % tubulin-high responders, % at 10 µM | 200,000 compounds, 0.83% hits;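 active means plate Z-score above 3 for both tubulin-high and condensed-nucleus cell shares, with cell loss under 80%, at 10 µM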;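 further: anti alpha tubulin signal scored within the nucleus-defined area of each cell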
# STAT3 activator: activators of IL-6 induced STAT3 signaling. 190,000 compounds, 0.91% hits. activation (% of control), % at 5.6 µM. AID 871. U3A cells, IL-6 STAT3-luciferase reporter, luminescence; 100% = signal with IL-6 EC80 alone;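 active means activation above the screen-wide mean of compound activation plus 3 SD, cut at about 130% in these data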;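 further: 0% = background luminescence of wells with medium and substrate only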
#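 Detection: reporter luminescence signal / Assay system: STAT1-lacking human U3A cells, STAT3 luciferase reporter / Incubation: compound pre-incubation 1 h before IL-6, then 6 h stimulation at 37 °C / Control set: IL-6-only high control / Read-out: % activation relative to IL-6 control / Probe or stimulus: Interleukin-6, 33 ng/mL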
# STAT3 inh: reduces IL-6 driven STAT3 reporter signal. U3A cells, IL-6 STAT3-luciferase reporter, luminescence; host cell line lacks STAT1. inhibition, % at 5.5 µM. 190,000 compounds, 0.89% hits. AID 862;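 active means inhibition above the mean inhibition across all screened compounds plus 3 SD, cut at about 44% in these data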;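 further: 0% = DMSO only wells and 100% = 100 µM nifuroxazide control wells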
# bCat nuc transl: modulators of beta-catenin nuclear translocation. HeLa beta-catenin nuclear translocation, immunofluorescence imaging. AID 1665. 190,000 compounds, 0.3% hits. nuclear translocation activity, % at 5 µM;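 active means nuclear translocation activity above 50% at 5 µM, with a well cell count of 50 or more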;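 further: per-cell ratio of nuclear to cytoplasmic median beta-catenin stain intensity; plate controls were DMSO negative control for no effect and GSK-3 inhibitor IX positive control for full effect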
#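 Test system: HeLa cells, endogenous beta-catenin; Compound: single 5 µM dose plus 0.02–20 µM confirmation series; Times: compound exposure 24 h at 37°C; Signal: fluorescence imaging of beta-catenin antibody stain plus DAPI; Read-out: % activation, nuclear-to-cytoplasmic median beta-catenin signal ratio per cell.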
# An asterisk follows results filed as active; . = no result given. Hits are enriched below; roughly 2.4% of the tested compounds scored in any of these assays.
SMILES,STAT1 blocker,MT stabilize HCS,STAT3 activator,STAT3 inh,bCat nuc transl
O=C(CN1CCN(S(=O)(=O)c2ccc(Br)cc2)CC1)N/N=C/c1ccc(Cl)c([N+](=O)[O-])c1,-2,13*,99,0,0
Cc1oc(-c2ccccc2F)nc1CN1CCC(C(=O)NCCC2=CCCCC2)CC1,3,5,90,14,2
CCN(CC)c1ccc(NC(=O)c2cccc(F)c2)c(C)c1,-9,37*,88,18,26
COc1ccc(C)cc1N(C(=O)c1cccc(F)c1)c1nc2ccccc2s1,-5,3,134*,-35,0
Cc1ccc(-c2nc(=S)c3c(n2Cc2ccco2)CCCC3)cc1,1,3,143*,-47,2
Cn1c2ccccc2c(=O)c2c(=O)n(-c3ccccc3)c(C3CCCCC3)nc21,0,3,134*,-45,2
COc1ccc(CNC(=O)C/C(C)=N/NC(=O)COc2ccc(C)cc2Br)cc1,1,4,105,0,146*
COc1ccc(OC)c(NC(=O)c2cnc3ccccn3c2=O)c1,-3,3,95,9,.
O=[N+]([O-])c1ccccc1/C=C/C=N/Nc1ccc(S(=O)(=O)Nc2ccc(Cl)cc2)cc1[N+](=O)[O-],-5,3,113,-12,9
COc1ccc(-c2[nH]ncc2/C=C(/C#N)C(=O)NC2CCCCCC2)cc1,-1,49*,103,0,7
O=C(NCC(c1cccs1)N1CCOCC1)c1ccc(Cl)s1 (stereo unspecified),2,54*,96,9,.
Oc1ccc(-c2nccc(-c3cccs3)n2)cc1,-46,2,140*,-47,.
Cc1cc(C(=O)N2CCN(c3ccccc3)CC2)c(C)o1,0,3,95,10,-2
CN(C)c1ccc(/C=N/NC(=O)CN2CCN(c3ccc(F)cc3)CC2)cc1,-3,3,97,8,0
Cc1cccc(Nc2nc(-c3ccc4c(c3)OCCO4)cs2)c1,-63,18*,103,-3,-1
O=C(Cc1ccc(-n2cccc2)cc1)NCc1cccs1,-6,29*,119,-16,165*
COc1ccc(-c2cn3cc(C(F)(F)F)cc(Cl)c3n2)cc1,-58,16*,161*,-67,6
COc1ccc(Br)cc1-c1nc(CCl)cs1,4,3,88,18,-4
COc1ccc(-n2nc3cc(C)c(NC(=O)C(C)C)cc3n2)cc1,-43,5,79,26,-4
CCOC(=O)C1(CCc2ccccc2)CCN(Cc2cccc3nccnc23)CC1,18,.,99,3,0
Cc1sc(NC(=S)NC(=O)c2ccco2)c(C(N)=O)c1C,-8,4,102,0,-1
COC(=O)c1ccc(C(=O)OC)c(-n2c(=O)c3ccccc3c3ccccc3c2=O)c1,-10,3,99,3,2
COc1ccccc1Nc1nc(-c2ccc3c(c2)NC(=O)CO3)cs1,-18,24*,83,23,0
CC(=O)Nc1ccc(S(=O)(=O)Nc2c(C)nn(-c3ccccc3)c2C)cc1,7,4,92,13,-4
N#Cc1c(-c2ccc(Cl)cc2)c2c([nH]c1=O)-c1ccccc1OC2,.,.,.,.,3
SMILES,STAT1 blocker,MT stabilize HCS,STAT3 activator,STAT3 inh,bCat nuc transl
Cc1ccc2c(c1)nnn2C1CCN(S(=O)(=O)c2ccc(C(=O)N3CC(C)CC(C)C3)cc2)CC1 (stereo unspecified),9,20*,92,16,1
Cc1ccc(-n2c(C)cc(C(=O)COc3cccnc3[N+](=O)[O-])c2C)cc1,14,4,65,43,0
CCOc1ccc(C(=O)Nc2cccc(C(=O)O)c2)cc1Cl,71*,4,25,93*,-4
CC(NS(=O)(=O)c1ccc(Cl)cc1)C(=O)NCCC1=CCCCC1 (stereo unspecified),5,4,104,7,1
COc1ccc(C(=O)NCC(=O)N/N=C/c2cn[nH]c2-c2ccccc2)cc1,6,5,90,22,-4
COc1ccc(NS(=O)(=O)c2cc(NC(=O)c3cccs3)ccc2N2CCOCC2)cc1,-9,13*,95,16,-1
CCOc1ccc(OCc2cccc(C(=O)O)c2)cc1,.,.,.,.,-1
CN(C)c1nc(OCCNC(=O)Nc2ccc(Cl)cc2)nc(N(C)C)n1,8,3,89,19,-3
CC(Sc1ccccc1)C(=O)NN=C1CCCCCC1 (stereo unspecified),-2,3,104,5,0
Cc1ccc(C2Nc3ccccc3C(=O)N2Cc2ccco2)cc1 (stereo unspecified),-2,18*,103,6,5

# High-throughput results deposited in PubChem by several laboratories.
